Here are results for 40 compounds from ChEMBL document CHEMBL3616402, “A novel series of indazole-/indole-based glucagon receptor antagonists” (Bioorg Med Chem Lett, 2015).

As a reminder, the IC50 is the concentration that gives 50% inhibition. By bioavailability is commonly meant dose-corrected exposure relative to a reference, in per cent. A lower bioavailability goes with little systemic uptake. As usually defined, the half-life is the time needed for the level to fall by half in the phase considered.

Data set [1] concerns the target T1, Glucagon receptor (Homo sapiens, UniProt P47871). Put plainly: Antagonist activity against human glucagon receptor expressed in CHO cells assessed as reduction in glucagon-induced cAMP production. It counts as functional, cell-based. (Cyclic AMP is a second messenger, typically raised through Gs and lowered through Gi signalling.)
The target of data set [2] is T1, Glucagon receptor. Put plainly: Displacement of [125I]glucagon from human glucagon receptor expressed in CHO cell membranes. The method in brief:
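Binding: displacement of [125I]glucagon from human GCGR in membranes prepared from a CHO cell line stably expressing hGCGR; IC50 reported in nM.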

In data set [3] the target is T2, Gastric inhibitory polypeptide receptor (Homo sapiens, UniProt P48546).
T2 sequence (P48546 whole entry): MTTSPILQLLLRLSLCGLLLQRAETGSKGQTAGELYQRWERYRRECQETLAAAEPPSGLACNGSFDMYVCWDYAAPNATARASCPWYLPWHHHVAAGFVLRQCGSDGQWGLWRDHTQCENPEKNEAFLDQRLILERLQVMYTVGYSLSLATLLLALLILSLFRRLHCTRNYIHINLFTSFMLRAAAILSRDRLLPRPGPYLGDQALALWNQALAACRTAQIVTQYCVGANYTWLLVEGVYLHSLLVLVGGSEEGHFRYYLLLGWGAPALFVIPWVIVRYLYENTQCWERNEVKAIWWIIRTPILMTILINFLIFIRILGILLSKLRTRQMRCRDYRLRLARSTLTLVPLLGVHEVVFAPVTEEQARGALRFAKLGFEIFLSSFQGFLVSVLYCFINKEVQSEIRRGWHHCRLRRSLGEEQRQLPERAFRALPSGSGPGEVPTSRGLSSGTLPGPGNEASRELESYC
Put plainly: Antagonist activity against human glucose dependent insulinotropic peptide receptor by cAMP accumulation assay. The data set is classed as functional. The method in brief:
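Selectivity counter-screen: cAMP production measured in CHO cells expressing human GIPR; IC50 (potency) determined.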

The nature of data set [4]: Oral bio availability in Wistar rat 2 mg/kg. It counts as ADME, organism-based. As to conditions: in vivo. The essentials: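 Oral bioavailability from Wistar rats dosed 2 mg/kg po with 0.5 mg/kg iv reference dose; F (%) from plasma exposure.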
The species named for data set [5] is Homo sapiens. The experiment in a line: Selectivity index, ratio of IC50 for human glucose dependent insulinotropic peptide receptor to IC50 for human glucagon receptor.
Data set [6] in a line: Plasma clearance in Wistar rat at 0.5 mg/kg, iv or 2 mg/kg, po. It counts as ADME, organism-based. The essentials: (§1)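 Wistar rats given 0.5 mg/kg iv and 2 mg/kg po; plasma concentration–time profiles used to derive plasma clearance, steady-state volume of distribution, half-life and dose-normalized AUC (µM·h·kg/mg).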
The nature of data set [7]: Half life in Wistar rat at 0.5 mg/kg, iv or 2 mg/kg, po. It counts as ADME, organism-based. As to conditions: in vivo. The essentials:
as §1

Data set [8] deals with Rattus norvegicus. The experiment in a line: Dose normalized AUC in Wistar rat at 0.5 mg/kg, iv or 2 mg/kg, po. As to conditions: in vivo. The data set is classed as ADME, organism-based. The essentials: as §1
Data set [9] can be described thus: Volume of distribution at steady state in Wistar rat at 0.5 mg/kg, iv or 2 mg/kg, po. It counts as ADME, organism-based. As to conditions: in vivo, read-out: Vdss. The method in brief: as §1

T1 sequence (P47871 whole entry): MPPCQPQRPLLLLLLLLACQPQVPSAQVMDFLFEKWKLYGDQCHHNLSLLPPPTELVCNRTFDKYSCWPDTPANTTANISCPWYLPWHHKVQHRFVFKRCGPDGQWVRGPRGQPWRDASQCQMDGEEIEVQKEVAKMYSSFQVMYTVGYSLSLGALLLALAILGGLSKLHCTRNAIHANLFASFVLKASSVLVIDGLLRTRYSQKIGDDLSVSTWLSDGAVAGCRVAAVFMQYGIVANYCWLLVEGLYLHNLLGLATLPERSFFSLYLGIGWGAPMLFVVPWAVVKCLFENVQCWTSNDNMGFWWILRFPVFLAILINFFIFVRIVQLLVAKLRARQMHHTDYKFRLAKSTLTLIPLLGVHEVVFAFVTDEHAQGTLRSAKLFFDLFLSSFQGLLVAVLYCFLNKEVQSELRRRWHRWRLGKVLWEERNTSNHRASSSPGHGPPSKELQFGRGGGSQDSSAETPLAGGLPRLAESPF

Regarding `CC(c1ccc(C(=O)NCCC(=O)O)cc1)n1nc(-c2cc(F)ccc2Cl)c2ccc(-c3ccc(OC(F)(F)F)cc3)cc21` (configuration not stated), the results for the IC50 in [1] and in [2] were 140 nM and 10 nM, respectively.
Regarding `CCCC(c1ccc(C(=O)NCCC(=O)O)cc1)n1nc(-c2cc(C(F)(F)F)ccc2OC)c2ccc(-c3ccc(OC(F)(F)F)cc3)cc21` (configuration not stated), the IC50 in data set [3] stood at 1400 nM; in data set [1], 5.6 nM; in [2], 1 nM. In addition, in data set [4], the bioavailability was determined as 19%. In addition, the Ratio IC50 in [5] came to 250. Further, the clearance in data set [6] was 2.2 mL/min/kg. The same compound gave a half-life in [7] of 9.7 h. The AUC/dose in data set [8] worked out at 2 µM·kg·h/mg. For the same compound, the Vd in [9] was 1.3 L/kg.
Regarding `CCCCC(c1ccc(C(=O)NCCC(=O)O)cc1)n1nc(-c2cc(C(F)(F)F)ccc2OC)c2ccc(-c3ccc(C(F)(F)F)cc3)cc21` (configuration not stated), the values for the IC50 in data set [1] and in data set [2] were 14 nM and 1.6 nM, respectively.
The corresponding values for `CCCCC(c1ccc(C(=O)NCCC(=O)O)cc1)n1nc(-c2cc(C(F)(F)F)ccc2OC)c2ccc(-c3ccc(C)s3)cc21` (configuration not stated) are 18 nM and 4 nM.
The corresponding values for `COc1cncc(-c2nn(C(C)c3ccc(C(=O)NCCC(=O)O)cc3)c3cc(-c4ccc(OC(F)(F)F)cc4)ccc23)c1` (configuration not stated) are 100 nM and 50 nM.
The corresponding values for `CC(c1ccc(C(=O)NCCC(=O)O)cc1)n1nc(-c2ccc(C#N)cc2)c2ccc(-c3ccc(OC(F)(F)F)cc3)cc21` (configuration not stated) are 43 nM and 15 nM.
As for `CCCC(c1ccc(C(=O)NCCC(=O)O)cc1)n1nc(-c2cc(C(F)(F)F)ccc2OC)c2cc(-c3ccc(OC)cc3)ccc21` (configuration not stated), the IC50 in data set [1] worked out at 26 nM; in [2], 10 nM.
As to `COc1ccc(-c2nn(C(C)c3ccc(C(=O)NCCC(=O)O)cc3)c3cc(-c4ccc(OC(F)(F)F)cc4)ccc23)cn1` (configuration not stated), the values for the IC50 in data set [1] and in data set [2] were 65 nM and 26 nM, respectively.
With `CC(c1ccc(C(=O)NCCC(=O)O)cc1)n1nc(-c2ccc(Cl)cc2Cl)c2ccc(-c3ccc(OC(F)(F)F)cc3)cc21` (configuration not stated), the IC50 in data set [1] was 41 nM; in [2] it was 8 nM.
Consider `COc1ccc(OC(F)(F)F)cc1-c1nn(C(C)c2ccc(C(=O)NCCC(=O)O)cc2)c2cc(-c3ccc(OC(F)(F)F)cc3)ccc12` (configuration not stated), for which the IC50 in [1] is 11 nM; in data set [2] it was 7 nM.
Turning to `CC(c1ccc(C(=O)NCCC(=O)O)cc1)n1nc(-c2ccc(Cl)c(F)c2)c2ccc(-c3ccc(OC(F)(F)F)cc3)cc21` (configuration not stated), the figures for the concentration for half-maximal inhibition (IC50) in data set [1] and in [2] were 44 nM and 4 nM, respectively.
With `CCCCC(c1ccc(C(=O)NCCC(=O)O)cc1)n1nc(-c2cc(C(F)(F)F)ccc2OC)c2ccc(-c3ccc(OC)nc3)cc21` (configuration not stated), the values for the IC50 in [1] and in data set [2] were 24 nM and 3.4 nM, respectively.
The like results for `COc1nccc(-c2nn(C(C)c3ccc(C(=O)NCCC(=O)O)cc3)c3cc(-c4ccc(OC(F)(F)F)cc4)ccc23)n1` (configuration not stated) were, in that order, 84 nM and 35 nM.
Turning to `CC(c1ccc(C(=O)NCCC(=O)O)cc1)n1nc(-c2cc(Cl)ccc2C(N)=O)c2ccc(-c3ccc(OC(F)(F)F)cc3)cc21` (configuration not stated), the IC50 in data set [1] was found to be 220 nM; in [2] it was 2 nM.
For `CCCCC(c1ccc(C(=O)NCCC(=O)O)cc1)n1nc(-c2cc(C(F)(F)F)ccc2OC)c2ccc(-c3ccc(OC)cc3Cl)cc21` (configuration not stated), the IC50 was determined as 18 nM in data set [1] and 4 nM in data set [2].
The like results for `CC(c1ccc(C(=O)NCCC(=O)O)cc1)n1nc(-c2cc(F)c(F)c(F)c2)c2ccc(-c3ccc(OC(F)(F)F)cc3)cc21` (configuration not stated) were, in that order, 20 nM and 6 nM.
In the case of `COc1ccc(Cl)cc1-c1nn(C(C)c2ccc(C(=O)NCCC(=O)O)cc2)c2cc(-c3ccc(OC(F)(F)F)cc3)ccc12` (configuration not stated), the IC50 in data set [1] amounted to 36 nM; in [2] it was 3 nM.
On to `COc1ccc(C(F)(F)F)cc1-c1nn(Cc2ccc(C(=O)NCCC(=O)O)cc2)c2cc(-c3ccc(C)cc3)ccc12`, for which the IC50 in [1] worked out at 140 nM; in [2], 39 nM.
The corresponding values for `CC(c1ccc(C(=O)NCCC(=O)O)cc1)n1nc(-c2ccc(C(=O)N(C)C)cc2)c2ccc(-c3ccc(OC(F)(F)F)cc3)cc21` (configuration not stated) are 210 nM and 40 nM.
Take `COc1ccc(C(F)(F)F)cc1-c1nn(C(c2ccc(C(=O)NCCC(=O)O)cc2)C(C)C)c2cc(-c3ccc(C)cc3)ccc12` (configuration not stated): the IC50 in data set [1] turned out to be 69 nM; in data set [2], 4 nM.
The like results for `CCCC(c1ccc(C(=O)NCCC(=O)O)cc1)n1nc(-c2cc(C(F)(F)F)ccc2OC)c2ccc(-c3ccc(C)cc3)cc21` (configuration not stated) were, in that order, 5 nM and 2 nM.
The like results for `CCCC(c1ccc(C(=O)NCCC(=O)O)cc1)n1cc(-c2cc(C(F)(F)F)ccc2OC)c2ccc(-c3ccc(OC(F)(F)F)cc3)nc21` (configuration not stated) were, in that order, 360 nM and 12 nM.
In the case of `CCCCC(c1ccc(C(=O)NCCC(=O)O)cc1)n1nc(-c2cc(C(F)(F)F)ccc2OC)c2ccc(-c3cc(F)cc(Cl)c3)cc21` (configuration not stated), the concentration for half-maximal inhibition (IC50) in [1] stood at 46 nM; in data set [2], 7 nM.
The corresponding values for `CCCC(c1ccc(C(=O)NCCC(=O)O)cc1)n1nc(-c2cc(C(F)(F)F)ccc2OC)c2ccc(-c3ccc(OC)cc3)cc21` (configuration not stated) are 11 nM and 4 nM.
`COc1ncccc1-c1nn(C(C)c2ccc(C(=O)NCCC(=O)O)cc2)c2cc(-c3ccc(OC(F)(F)F)cc3)ccc12` (configuration not stated): the results for the IC50 in data set [1] and in [2] were 77 nM and 72 nM, respectively.
The like results for `CC(c1ccc(C(=O)NCCC(=O)O)cc1)n1nc(-c2cc(Cl)cc(C(F)(F)F)c2)c2ccc(-c3ccc(OC(F)(F)F)cc3)cc21` (configuration not stated) were, in that order, 56 nM and 3 nM.
Turning to `CCCCC(c1ccc(C(=O)NCCC(=O)O)cc1)n1nc(-c2cc(C(F)(F)F)ccc2OC)c2ccc(-c3ccc(SC)cc3)cc21` (configuration not stated), the IC50 amounted to 9 nM in [1] and 1.5 nM in data set [2].
The corresponding values for `CCC(c1ccc(C(=O)NCCC(=O)O)cc1)n1nc(-c2cc(C(F)(F)F)ccc2OC)c2ccc(-c3ccc(C)cc3)cc21` (configuration not stated) are 21 nM and 4 nM.
With `CCCCC(c1ccc(C(=O)NCCC(=O)O)cc1)n1nc(-c2cc(C(F)(F)F)ccc2OC)c2ccc(-c3cc(F)c(F)c(F)c3)cc21` (configuration not stated), the values for the IC50 in data set [1] and in data set [2] were 26 nM and 3.5 nM, respectively.
The like results for `CC(c1ccc(C(=O)NCCC(=O)O)cc1)n1nc(-c2cc(C(F)(F)F)ccc2F)c2ccc(-c3ccc(OC(F)(F)F)cc3)cc21` (configuration not stated) were, in that order, 120 nM and 5 nM.
As for `CCCCC(c1ccc(C(=O)NCCC(=O)O)cc1)n1nc(-c2cc(C(F)(F)F)ccc2OC)c2ccc(-c3ccc(OC)c(F)c3)cc21` (configuration not stated), the results for the IC50 in data set [1] and in [2] were 18 nM and 1.5 nM, respectively.
Regarding `CCCC(c1ccc(C(=O)NCCC(=O)O)cc1)n1nc(-c2cc(C(F)(F)F)ccc2OC)c2cccc(-c3ccc(C)cc3)c21` (configuration not stated), the IC50 in [1] was 3800 nM; in data set [2], 780 nM.
The like results for `CCCC(c1ccc(C(=O)NCCC(=O)O)cc1)n1nc(-c2cc(C(F)(F)F)ccc2OC)c2cc(-c3ccc(C)cc3)ccc21` (configuration not stated) were, in that order, 17 nM and 7 nM.
The corresponding values for `CC(c1ccc(C(=O)NCCC(=O)O)cc1)n1nc(-c2cc(F)cc(F)c2F)c2ccc(-c3ccc(OC(F)(F)F)cc3)cc21` (configuration not stated) are 52 nM and 7 nM.
The corresponding values for `CCCC(c1ccc(C(=O)NCCC(=O)O)cc1)n1nc(-c2cc(C(F)(F)F)ccc2OC)c2cccc(-c3ccc(OC)cc3)c21` (configuration not stated) are 2700 nM and 1700 nM.
For `COc1cc(F)c(F)cc1-c1nn(C(C)c2ccc(C(=O)NCCC(=O)O)cc2)c2cc(-c3ccc(OC(F)(F)F)cc3)ccc12` (configuration not stated), the results for the IC50 in data set [1] and in [2] were 37 nM and 4 nM, respectively.
The like results for `CCCCC(c1ccc(C(=O)NCCC(=O)O)cc1)n1nc(-c2cc(C(F)(F)F)ccc2OC)c2ccc(-c3ccccc3)cc21` (configuration not stated) were, in that order, 18 nM and 3 nM.
As for `COc1ccncc1-c1nn(C(C)c2ccc(C(=O)NCCC(=O)O)cc2)c2cc(-c3ccc(OC(F)(F)F)cc3)ccc12` (configuration not stated), the IC50 in data set [1] came to 760 nM; in data set [2], 110 nM.
On to `CCCC(c1ccc(C(=O)NCCC(=O)O)cc1)n1cc(-c2cc(C(F)(F)F)ccc2OC)c2ccc(-c3ccc(OC)cc3)cc21` (racemic), for which the results for the IC50 in data set [1] and in data set [2] were 130 nM and 8 nM, respectively.
The corresponding values for `CCCC(c1ccc(C(=O)NCCC(=O)O)cc1)n1cc(-c2cc(C(F)(F)F)ccc2OC)c2ccc(-c3ccc(C)cc3)cc21` (racemic) are 48 nM and 4 nM.
